Here are results for two compounds from paper PMC10209927 (Russian Journal of General Chemistry, 2023).

The target of assay [1] is T1, aldehyde reductase (ALR1) (Homo sapiens, UniProt P14550).
T1 sequence (P14550 1-325): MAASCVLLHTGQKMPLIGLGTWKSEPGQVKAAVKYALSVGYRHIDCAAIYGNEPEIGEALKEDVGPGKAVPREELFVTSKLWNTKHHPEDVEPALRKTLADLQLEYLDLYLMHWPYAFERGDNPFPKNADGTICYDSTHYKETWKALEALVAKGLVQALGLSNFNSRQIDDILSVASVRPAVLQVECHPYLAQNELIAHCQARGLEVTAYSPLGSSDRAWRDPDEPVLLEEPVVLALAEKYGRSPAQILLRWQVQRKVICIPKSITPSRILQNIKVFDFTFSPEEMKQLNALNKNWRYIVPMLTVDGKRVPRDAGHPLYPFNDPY
The assay is described as follows: In vitro aldehyde reductase. The class given is biochemical. In outline: (§1)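 Enzymes isolated and purified by earlier reported methods, ALR1 at 2.19 μg/well and ALR2 at 1.85 μg/well. Test compound (20 µL of 1 mM solution) was preincubated with the enzyme in 100 mM KH2PO4, pH 6.2, at 37°C for 10 min. Then substrate (50 mM as added) and NADPH (0.5 mM as added) were introduced. OD340 was read after 30 min. % inhibition = 100 − (A test/A control × 100). IC50 ± SEM was determined for compounds with >50% inhibition.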

Assay [2] addresses aldose reductase (ALR2) (Homo sapiens, UniProt P15121). The assay is described as follows: In vitro aldose reductase. Type of assay: biochemical. In outline:
as §1

Usually IC50 stands for the point on the concentration scale where inhibition reaches its midpoint. Lower therefore signals inhibition by little substance. Regarding `O=C1N=C(Nc2ccccc2)S/C1=C\c1ccccc1OCc1cn(Cc2cccc(Cl)c2)nn1` [Compound 9b, (Z)-5-(2-{[1-(3-Chlorobenzyl)-1H-1,2,3-triazol-4-yl]methoxy}benzylidene)-2-(phenylamino)thiazol-4(5H)-one], the IC50 in assay [1] was 90 ± 0.56 µM; in assay [2], 28 ± 1.23 µM.

The compound `O=C1N=C(Nc2ccccc2)S/C1=C\c1ccccc1OCc1cn(Cc2ccc(Cl)cc2)nn1` [Compound 9c, (Z)-5-(2-{[1-(4-Chlorobenzyl)-1H-1,2,3-triazol-4-yl]methoxy}benzylidene)-2-(phenylamino)thiazol-4(5H)-one] yielded an IC50 in assay [2] of 10 ± 1.56 µM.
